The values below come from ChEMBL document CHEMBL3286391, “High content screening of diverse compound libraries identifies potent modulators of tubulin dynamics” (ACS Med Chem Lett, 2014).

Activity calls are given as the source filed them. The calls are words filed in the database; no cut-off is given here.

The subject of series [1] is U2OS. The series is described as follows: Induction of mitotic arrest in human U2OS cells assessed as mitotic index after 20 hrs by microscopic analysis.
In series [2] the test system is U2OS. The series is described as follows: Growth inhibition of human U2OS cells after 72 hrs by sulforhodamine B assay. Type of series: functional. In a few lines:
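GI50 in U2OS cells. Mean of at least two independent experiments, each in triplicate.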
Background: In SRB staining, fixed cells bind dye roughly in proportion to their protein.

The species named for series [3] is Sus scrofa. As to the kind of experiment: Inhibition of porcine alpha/beta tubulin polymerization at 10 uM after 1 hr by spectrophotometric analysis. An outline of the steps: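 Tubulin (3 mg/mL) incubated with compound (10 μM) and GTP at 37 °C for 1 h to monitor polymerization.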
For series [4], the species on record is Sus scrofa. As to the kind of experiment: Displacement of colchicine from porcine alpha/beta tubulin assessed as decrease in colchicine fluorescence intensity at 5 to 20 uM after 1 hr by spectrophotometric analysis relative to control. In a few lines:
(§1)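 Colchicine (3 μM), tubulin (3 μM) and compound incubated 1 h at 37 °C. Colchicine fluorescence intensity read at ex/em 365/435 nm. Nocodazole served as positive control. Mean ± s.e.m. of one experiment run in triplicate.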

The nature of series [5]: Solubility of the compound at >1 uM. The class given is physicochemical.
A further series has as its target Tubulin (Homo sapiens) (UniProt P68371+Q9H4B7+P0DPH7+P68366+Q13509+Q71U36+P04350+Q3ZCM7+P07437+P68363+Q9BQE3+Q6PEY2+Q13885+Q9BVA1+Q9BUF5). As to the kind of experiment: Binding affinity to tubulin in human U2OS cells assessed as disruption of tubulin network at 100 nM after 20 hrs by DAPI staining-based confocal microscopic analysis. Type of series: cell-based. In a few lines: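 U2OS cells treated with compound, then stained with DAPI and an α-tubulin antibody. Tubulin network imaged by confocal microscopy.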

Series [6] can be described thus: Solubility of the compound. The class given is physicochemical.
For series [7], the species on record is Sus scrofa. The series is described as follows: Displacement of colchicine from porcine alpha/beta tubulin assessed as decrease in colchicine fluorescence intensity after 1 hr by spectrophotometric analysis. In a few lines:
as §1

The nature of series [8]: Stability of the compound. The class given is physicochemical.
The species named for series [9] is Sus scrofa. As to the kind of experiment: Displacement of BODIPY-FL-vinblastine from porcine alpha/beta tubulin at 20 to 60 uM after 20 hrs by fluorescence polarization assay. In a few lines: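 Fluorescence polarization assay with FL-BODIPY-vinblastine tracer (2 μM) and tubulin (2 μM). Unlabeled vinblastine served as positive control. Ex/em 485/520 nm. Mean ± s.e.m. of one experiment run in triplicate.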
For orientation: In fluorescence polarisation assays a small probe gives low polarisation when free and higher when bound to something large.

The test system of series [10] is U2OS. The series is described as follows: Induction of mitotic arrest in human U2OS cells at 50 uM after 72 hrs by microscopic analysis relative to control. The class given is functional. To be noted: in the assay text read “after 20 hrs” for “after 72 hrs”. An outline of the steps:
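Primary screen in U2OS cells at a single 50 μM concentration, in triplicate. Cells stained for phospho-histone H3 with Hoechst counterstain and imaged by automated high content microscopy. Percentage of mitotically arrested cells calculated by algorithm.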

The test system of series [11] is U2OS. The series is described as follows: Induction of mitotic arrest in human U2OS cells assessed as mitotic index after 72 hrs by microscopic analysis. The class given is functional, cell-based. To be noted: in the assay text read “after 20 hrs” for “after 72 hrs”. An outline of the steps:
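Phenotypic high content assay in U2OS osteosarcoma cells. Cells stained for phosphorylated histone H3 (mitotic marker) and Hoechst, imaged on an automated high content microscope. An algorithm scores the percentage of cells arrested in mitosis. MI EC50 is the mean of at least two independent experiments, each in triplicate.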

The term EC50 denotes the concentration at which the effect is half-maximal. The term GI50 denotes the concentration giving 50% growth inhibition. The low end stands for more potent growth inhibition, the high end for less potent growth inhibition. With `COC(=O)c1ccc(-c2ccc(CC(=O)NCc3ccccc3)cc2)cc1`, the EC50 with U2OS [1] was determined as 0.081 µM. Also, halving of growth with U2OS [2] (GI50) required 0.027 µM.
For the molecule `Cc1ccc(-c2ccc(CC(=O)NCc3ccco3)cc2)cc1F`, the 50% effective concentration (EC50) in the series on U2OS [1] came to 0.34 µM. The molecule also registered a GI50 in the series with U2OS [2] of 0.1 µM.
As to `O=C(NCc1ccco1)c1ccc(C(=O)c2ccccc2)cc1`, the EC50 with U2OS [1] was over 40 µM.
For the molecule `O=C(NCc1ccco1)c1cc2ccccc2o1`, the EC50 with U2OS [1] was over 40 µM.
With `O=C(Cc1ccc(-c2ccc(OC(F)(F)F)cc2)cc1)NCc1ccco1`, the 50% growth inhibitory concentration (GI50) with U2OS [2] stood at 0.12 µM.
Consider `O=C(Cc1ccc(-c2ccc(C(=O)O)cc2)cc1)NCc1ccco1`, for which the EC50 in the series on U2OS [1] was over 20 µM.
Still for that read-out and setting: the figure for `O=C(Cc1ccc(-c2ccccc2)cc1)NCc1ccccn1` is 9.7 µM.
Turning to `N#Cc1ccc(-c2ccc(CC(=O)NCc3ccco3)cc2)cc1`, in the series listed under Sus scrofa [3], the inhibition result was “Active”. In addition, in the series on U2OS [1], the EC50 was 0.526 µM. In addition, the concentration for 50% growth inhibition (GI50) in the series on U2OS [2] is 0.111 µM.
As to `O=C(NCc1ccco1)c1ccc(-c2ccccc2)cc1`, the EC50 in the series with U2OS [1] is over 40 µM.
As to `O=C(Cc1ccc2ccccc2c1)NCc1ccco1`, the concentration for a half-maximal effect (EC50) in the series on U2OS [1] was determined as 12.9 µM.
Still for that read-out and setting: as for `CC(C)CNC(=O)Cc1ccc(-c2ccccc2)cc1`, the figure is over 40 µM.
Regarding `COC(=O)Nc1nc2cc(C(=O)c3cccs3)ccc2[nH]1` [NOCODAZOLE], the inhibition entry in the series filed under Sus scrofa [3] was “Active”. In addition, in the series with U2OS [1], the EC50 was 0.05 µM. For the same molecule, the Imax in the series filed under Sus scrofa [4] is 85%.
As for `C[C@H](NC(=O)Cc1ccc(-c2ccccc2)cc1)c1ccccc1`, the EC50 in the series on U2OS [1] is over 40 µM.
Regarding `CC(=O)c1ccc(-c2ccc(CC(=O)NCc3ccccc3)cc2)cc1`, the EC50 in the series with U2OS [1] was 0.028 µM. Halving of growth with U2OS [2] (GI50) required 0.011 µM. Besides, the solubility entry in series [5] was “Insoluble”. Moreover, the result on Tubulin (Homo sapiens) was Active.
Regarding `COC(=O)c1ccc(-c2ccc(CC(=O)NCc3ccco3)cc2)cc1`, the EC50 in the series with U2OS [1] came out at 0.073 µM. The GI50 in the series with U2OS [2] stood at 0.024 µM.
As to `CC(C)CNC(=O)c1ccc(-c2ccc(CC(=O)NCc3ccco3)cc2)cc1`, the EC50 with U2OS [1] amounted to 0.101 µM. This molecule also registered a GI50 in the series with U2OS [2] of 0.046 µM.
Take `COc1cc(-c2ccc(CC(=O)NCc3ccco3)cc2)cc(OC)c1OC`: in the series on U2OS [1], the EC50 is over 40 µM.
On the same count and under the same terms, the figure for `CC(=O)c1ccccc1-c1ccc(CC(=O)NCc2ccco2)cc1` is 12.9 µM.
For the molecule `CNC(=O)c1ccc(-c2ccc(CC(=O)NCc3ccco3)cc2)cc1`, in series [6], the solubility result is “soluble”. For the same molecule, the inhibition entry in the series listed under Sus scrofa [7] was “Dose-dependent effect”. Also, the inhibition entry in the series filed under Sus scrofa [3] was “Active”. In addition, in the series with U2OS [1], the concentration for a half-maximal effect (EC50) came to 0.051 µM. Moreover, the Imax in the series listed under Sus scrofa [4] turned out to be 45%. In addition, the GI50 in the series with U2OS [2] worked out at 0.021 µM. In addition, the outcome at Tubulin (Homo sapiens) was Active. The Stability result in series [8] is “Stable”. In addition, the inhibition entry in the series listed under Sus scrofa [9] was “inactive”.
In the case of `O=C(Cc1ccc(-c2ccc3c(c2)OCO3)cc1)NCc1ccco1`, the EC50 in the series with U2OS [1] was determined as 0.144 µM. In addition, growth with U2OS [2] was halved (GI50) at 0.031 µM.
As for `CC(=O)c1ccc(-c2ccc(CC(=O)NCc3ccco3)cc2)cc1`, in the series with U2OS [1], the EC50 worked out at 0.076 µM. Further, in the series on U2OS [2], growth was halved (GI50) at 0.024 µM.
For `O=C(NCc1ccco1)c1cnc2ccccc2c1`, in the series on U2OS [1], the EC50 is over 40 µM.
Regarding `CC(=O)Nc1cccc(-c2ccc(CC(=O)NCc3ccco3)cc2)c1`, the EC50 in the series with U2OS [1] stood at 0.49 µM. In addition, halving of growth in the series with U2OS [2] (GI50) required 0.12 µM.
For the molecule `CN(Cc1ccccc1)C(=O)Cc1ccc(-c2ccccc2)cc1`, the EC50 with U2OS [1] worked out at 29.9 µM.
As for `O=C(Cc1ccc(-c2ccccc2)cc1)NCc1ccncc1`, the EC50 in the series on U2OS [1] was determined as 16.6 µM.
The same measure, in the same setting: the figure for `C[C@@H](NC(=O)Cc1ccc(-c2ccccc2)cc1)c1ccccc1` is 4.83 µM.
For `O=C(Cc1ccc(-c2ccccc2)cc1)NCc1ccco1`, the Activity with U2OS [10] is on record as 40%. Further, the inhibition entry in the series listed under Sus scrofa [3] was “Active”. The inhibition result in the series with U2OS [11] is “Dose-dependent effect”. For the same molecule, the EC50 in the series with U2OS [1] worked out at 0.51 µM. In addition, the GI50 in the series on U2OS [2] worked out at 0.15 µM.
As for `O=C(NCc1ccco1)c1ccccc1-c1ccccc1`, in the series on U2OS [1], the EC50 was over 40 µM.
Same read-out and setting: the figure for `COc1ccc(CNC(=O)Cc2ccc(-c3ccccc3)cc2)cc1` is 1.9 µM; for `O=C(Cc1ccc(-c2ccccc2)cc1)NCc1ccccc1` it is 0.25 µM.
Consider `COc1c(C)cc(-c2ccc(CC(=O)NCc3ccco3)cc2)cc1C`, for which the concentration for a half-maximal effect (EC50) in the series on U2OS [1] is 1.17 µM. The molecule also displayed a GI50 with U2OS [2] of 0.603 µM.
Take `O=C(Cc1ccc(-c2ccccc2)cc1)Nc1ccccc1`: the EC50 in the series with U2OS [1] is over 40 µM.
For `O=C(Cc1ccc(-c2ccccc2)cc1)NCc1cccc(Br)c1`, the inhibition result in the series listed under Sus scrofa [3] is “inactive”. Moreover, the EC50 in the series with U2OS [1] was over 40 µM.
